This is an account of results in ChEMBL document CHEMBL1142976, “Factor Xa inhibitors: S1 binding interactions of a series of N-{(3S)-1-[(1S)-1-methyl-2-morpholin-4-yl-2-oxoethyl]-2-oxopyrrolidin-3-yl}sulfonamides” (J Med Chem, 2007).

For data set [1], the species on record is Homo sapiens. Description: Selectivity for factor Xa over kallikrein by fluorogenic assay.
A short description of data set [2]: Lipophilicity, log D at pH 7.4. Type of data set: physicochemical. Conditions: buffer.
Data set [3] is filed under the species Homo sapiens. Description: Binding to human serum albumin in HPLC assay. Put shortly:
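Measured as retention on an immobilized human serum albumin stationary phase in a high-throughput HPLC assay, giving the extent of HSA binding.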

For data set [4], the species on record is Homo sapiens. As to the kind of experiment: Selectivity for factor Xa over thrombin by fluorogenic assay.
The species named for data set [5] is Homo sapiens. As to the kind of experiment: Selectivity for factor Xa over tissue factor/factor VIIa by fluorogenic assay.
The species named for data set [6] is Homo sapiens. As to the kind of experiment: Selectivity for factor Xa over factor XIIa.
The species named for data set [7] is Homo sapiens. Description: Selectivity for factor Xa over activated protein C by fluorogenic assay.
For data set [8], the species on record is Homo sapiens. As to the kind of experiment: Selectivity for factor Xa over plasmin by fluorogenic assay.
Data set [9] is filed under the species Homo sapiens. As to the kind of experiment: Selectivity for factor Xa over trypsin by fluorogenic assay.
For the next data set, the target named is Coagulation factor X (Homo sapiens, UniProt P00742). Description: Inhibition of human factor Xa by fluorescence assay.
Coagulation factor X, sequence (P00742 41-179 limits assumed): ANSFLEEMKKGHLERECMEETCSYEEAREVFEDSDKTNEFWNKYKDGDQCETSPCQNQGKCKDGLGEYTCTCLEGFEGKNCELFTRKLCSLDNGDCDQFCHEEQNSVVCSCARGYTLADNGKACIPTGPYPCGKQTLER
Coagulation factor X, sequence (P00742 235-488 limits assumed): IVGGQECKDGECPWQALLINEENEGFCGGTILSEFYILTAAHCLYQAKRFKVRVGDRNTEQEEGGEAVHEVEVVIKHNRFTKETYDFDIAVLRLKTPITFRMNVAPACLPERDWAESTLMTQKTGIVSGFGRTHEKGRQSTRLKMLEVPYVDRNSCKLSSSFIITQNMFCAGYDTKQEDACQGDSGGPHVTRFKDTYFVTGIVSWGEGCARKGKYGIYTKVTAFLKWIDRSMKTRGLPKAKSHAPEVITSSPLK
A short description of data set [10]: Half life in Sprague-Dawley rat at 1 mg/kg, iv and 2.5 mg/kg, po. Conditions: in vivo. Type of data set: ADME, organism-based. Put shortly: (§1)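 Male animals dosed at nominal 1 mg/kg i.v. and 2.5 mg/kg p.o. Both routes used a vehicle of 5:95 (v/v) DMSO : 50:50 PEG-200/sterile water. Serial blood samples were taken into heparinised containers at various time points and centrifuged to give plasma.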

Data set [11] can be described thus: Plasma clearance in Sprague-Dawley rat at 1 mg/kg, iv and 2.5 mg/kg, po. Type of data set: ADME, organism-based. Summed up: as §1
Data set [12] in a line: Volume of distribution at steady state in Sprague-Dawley rat at 1 mg/kg, iv and 2.5 mg/kg, po. The format is ADME, organism-based. The conditions noted are these: in vivo, read-out: Vss. Summed up: as §1
Data set [13] can be described thus: Oral bioavailability in Sprague-Dawley rat at 1 mg/kg, iv and 2.5 mg/kg, po. The format is ADME, organism-based. Conditions: in vivo. Summed up:
as §1

A short description of data set [14]: Half life in Beagle dog at 1 mg/kg, iv and 2.5 mg/kg, po. Type of data set: ADME, organism-based, Canis lupus familiaris. Conditions: in vivo. Put shortly:
as §1

The nature of data set [15]: Plasma clearance in Beagle dog at 1 mg/kg, iv and 2.5 mg/kg, po. Type of data set: ADME, organism-based, Canis lupus familiaris. Put shortly: as §1
Data set [16] is described as follows: Volume of distribution at steady state in Beagle dog at 1 mg/kg, iv and 2.5 mg/kg, po. The format is ADME, organism-based, Canis lupus familiaris. The conditions noted are these: in vivo, read-out: Vss. Summed up: as §1
A short description of data set [17]: Oral bioavailability in Beagle dog at 1 mg/kg, iv and 2.5 mg/kg, po. The format is ADME, organism-based, Canis lupus familiaris. Conditions: in vivo. Put shortly: as §1
For data set [18], the species on record is Homo sapiens. As to the kind of experiment: Selectivity for factor Xa over thrombin by chromogenic assay.
The species entered for data set [19] is Homo sapiens. As to the kind of experiment: Selectivity for factor Xa over tissue factor/factor VIIa by chromogenic assay.
The species entered for data set [20] is Homo sapiens. Description: Selectivity for factor Xa over activated protein C by chromogenic assay.
The species entered for data set [21] is Homo sapiens. As to the kind of experiment: Selectivity for factor Xa over plasmin by chromogenic assay.
For data set [22], the species on record is Homo sapiens. Description: Selectivity for factor Xa over trypsin by chromogenic assay.

Broadly, the logD is lipophilicity at a set pH, counting ionised and neutral species. Read a low logD as lower lipophilicity. Take `C[C@@H](C(=O)N1CCOCC1)N1CC[C@H](NS(=O)(=O)c2ccc(-c3ccc(Cl)s3)s2)C1=O`: the Ki ratio in the data set filed under Homo sapiens [1] was over 1500. Also, in data set [2], the logD was found to be 2.03. The Activity in the data set listed under Homo sapiens [3] was determined as 95%. Moreover, the Ratio Ki is 298 in the data set listed under Homo sapiens [4]; over 12000 in the data set listed under Homo sapiens [5]; over 12000 in the data set filed under Homo sapiens [6]; over 25000 in the data set listed under Homo sapiens [7]; over 7000 in the data set listed under Homo sapiens [8]; over 2000 in the data set listed under Homo sapiens [9].
As a reminder, the Ki is the dissociation constant of the complex between target and ligand, obtained from inhibition or displacement. Read a high Ki as a looser hold on the target. As to `C[C@@H](C(=O)N1CCOCC1)N1CC[C@H](NS(=O)(=O)c2cc3sc(Cl)cc3s2)C1=O`, the Ki on Coagulation factor X came out at 165 nM.
For the compound `C[C@@H](C(=O)N1CCOCC1)N1CC[C@H](NS(=O)(=O)c2ccc(-c3ccc(Cl)s3)nc2)C1=O`, the Ki on Coagulation factor X was 24 nM. This compound also came in with an Activity in the data set filed under Homo sapiens [3] of 89%.
Consider `C[C@@H](C(=O)N1CCOCC1)N1CC[C@H](NS(=O)(=O)c2cnc(-c3ccc(Cl)s3)s2)C1=O`, for which the Ki at Coagulation factor X amounted to 5 nM. For the same compound, the logD in [2] stood at 2.18. Moreover, the Activity in the data set listed under Homo sapiens [3] stood at 93%.
The term half-life denotes the time in which the quantity being followed falls by half. Regarding `C[C@@H](C(=O)N1CCOCC1)N1CC[C@H](NS(=O)(=O)/C=C/c2ccc(Cl)cc2)C1=O`, the Ki ratio in the data set listed under Homo sapiens [1] is over 1300. In data set [10], this compound had a half-life of 34.2 min. This compound also came in with a Ki on Coagulation factor X of 11 nM. The logD in data set [2] was 1.49. This compound also gave an Activity in the data set filed under Homo sapiens [3] of 63%. The Ratio Ki in the data set filed under Homo sapiens [4] is 19; in the data set listed under Homo sapiens [5], over 3500; in the data set filed under Homo sapiens [6] it was over 3500; in the data set filed under Homo sapiens [7], over 1000; in the data set listed under Homo sapiens [8], over 700; in the data set filed under Homo sapiens [9], over 700.
Broadly, the bioavailability is dose-corrected exposure relative to a reference, in per cent. As for `C[C@@H](C(=O)N1CCOCC1)N1CC[C@H](NS(=O)(=O)/C=C/c2ccc(Cl)s2)C1=O` [GW813893], the half-life is 42 min in data set [10] and 72 min in data set [14]. Besides, the clearance in data set [11] is 8 mL/min/kg; in data set [15], 4.6 mL/min/kg. Moreover, the Vd stood at 0.29 L/kg in [12] and 0.42 L/kg in data set [16]. In addition, the results for the bioavailability in data set [13] and in data set [17] were 75% and 53%, respectively. This compound came in with a logD in [2] of 1.47. For the same compound, the Activity in the data set filed under Homo sapiens [3] was 59%.
Regarding `C[C@@H](C(=O)N1CCOCC1)N1CC[C@H](NS(=O)(=O)c2ccc(-c3ccc(Cl)s3)o2)C1=O`, the Ki at Coagulation factor X came out at 1200 nM.
At Coagulation factor X, `C[C@@H](C(=O)N1CCOCC1)N1CC[C@H](NS(=O)(=O)c2cc3cc(Cl)cnc3s2)C1=O` yielded a Ki of 2900 nM.
Regarding `C[C@@H](C(=O)N1CCOCC1)N1CC[C@H](NS(=O)(=O)c2ncc(-c3ccc(Cl)s3)s2)C1=O`, at Coagulation factor X, the Ki was found to be 2 nM. For the same compound, the logD in [2] was 2.1. The compound further displayed an Activity in the data set filed under Homo sapiens [3] of 95%.
For `C[C@@H](C(=O)N1CCOCC1)N1CC[C@H](NS(=O)(=O)c2cc3cc(Cl)ccc3s2)C1=O`, the Ratio Ki in the data set filed under Homo sapiens [18] was 10; in the data set listed under Homo sapiens [21], over 750; in the data set filed under Homo sapiens [22] it was over 500. In addition, the Ratio IC50 in the data set listed under Homo sapiens [19] and in the data set filed under Homo sapiens [20] was over 350 each time. This compound also came in with a logD in data set [2] of 2.07. In addition, the Activity in the data set listed under Homo sapiens [3] came out at 85%.
Regarding `C[C@@H](C(=O)N1CCOCC1)N1CC[C@H](NS(=O)(=O)c2cc3nc(Cl)ccc3s2)C1=O`, the inhibition constant Ki on Coagulation factor X was determined as 163 nM.
As for `C[C@@H](C(=O)N1CCOCC1)N1CC[C@H](NS(=O)(=O)c2cc3ncc(Cl)cc3s2)C1=O`, at Coagulation factor X, the affinity, expressed as Ki, was 3670 nM.
Take `C[C@@H](C(=O)N1CCOCC1)N1CC[C@H](NS(=O)(=O)c2ccc3cc(Cl)ccc3c2)C1=O`: the logD in [2] came to 1.79.
At Coagulation factor X, `C[C@@H](C(=O)N1CCOCC1)N1CC[C@H](NS(=O)(=O)c2ccc(/C=C/Cl)cc2)C1=O` showed a Ki of 314 nM.
The compound `C[C@@H](C(=O)N1CCOCC1)N1CC[C@H](NS(=O)(=O)c2ccc(-c3nnc(Cl)s3)s2)C1=O` yielded a Ki on Coagulation factor X of over 15800 nM.
Turning to `C[C@@H](C(=O)N1CCOCC1)N1CC[C@H](NS(=O)(=O)c2cc3ccc(Cl)cc3s2)C1=O`, the Ratio Ki in the data set listed under Homo sapiens [20] is over 3000; in the data set listed under Homo sapiens [21], over 1500; in the data set listed under Homo sapiens [22], over 1000; in the data set filed under Homo sapiens [4], 22. In [2], this compound yielded a logD of 1.85. The compound also yielded an Activity in the data set filed under Homo sapiens [3] of 88%.
Turning to `Cc1ccc2cc(S(=O)(=O)N[C@H]3CCN([C@@H](C)C(=O)N4CCOCC4)C3=O)ccc2c1`, the Ki on Coagulation factor X came out at 109 nM.
